These results are taken from publication PMC11310375 (EJNMMI Radiopharmacy and Chemistry, 2024).

For assay [1], the target named is caspase-8 (Homo sapiens, UniProt Q14790). Description: Biochemical inhibition assay, kinact/Ki with AMAC substrate. The conditions noted are these: AMAC-substrates, N = 4. The procedure, abridged: (§1)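 Caspase-8 (25 nM), caspase-9 (100 nM) and caspase-10 (20 nM) used Ac-IETD-AMAC; caspase-9 and caspase-10 buffers also had 0.7 M sodium citrate. Caspase-6 (25 nM) used Ac-VEID-AMAC. Fluorescence (ex 320/em 460) was read immediately, and progress curves were fit for kinact and Ki.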
Chain of caspase-8 (Q14790 217-374 limits assumed): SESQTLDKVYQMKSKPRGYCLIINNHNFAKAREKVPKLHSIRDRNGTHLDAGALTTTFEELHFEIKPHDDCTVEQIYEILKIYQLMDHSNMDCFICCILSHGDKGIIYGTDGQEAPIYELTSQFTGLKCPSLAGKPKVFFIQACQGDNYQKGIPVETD
Chain of caspase-8 (Q14790 385-479 limits assumed): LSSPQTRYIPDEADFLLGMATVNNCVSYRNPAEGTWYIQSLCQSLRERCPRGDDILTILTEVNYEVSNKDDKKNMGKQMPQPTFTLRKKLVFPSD

Assay [2] deals with T1, caspase-3 (Homo sapiens, UniProt P42574).
T1 sequence (P42574 29-175 limits assumed): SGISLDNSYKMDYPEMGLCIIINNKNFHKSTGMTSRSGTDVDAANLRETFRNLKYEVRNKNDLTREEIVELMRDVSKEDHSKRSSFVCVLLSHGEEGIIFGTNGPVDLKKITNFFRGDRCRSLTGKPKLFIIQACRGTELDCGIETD
T1 sequence (P42574 176-277 limits assumed): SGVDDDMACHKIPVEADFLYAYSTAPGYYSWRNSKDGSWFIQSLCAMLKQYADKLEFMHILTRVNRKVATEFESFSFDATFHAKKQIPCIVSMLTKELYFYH
Description: Biochemical inhibition assay, kinact/Ki with AMAC substrate. The settings on record: AMAC-substrates, N = 4. The procedure, abridged: (§2)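 Continuous fluorogenic inactivation assay with Ac-DEVD-AMAC at 100 μM final. Final enzyme concentrations were 1 nM caspase-3 and 5 nM caspase-7. Enzyme was added to substrate plus inhibitor, and fluorescence (ex 320/em 460) was read immediately. Progress curves were fit to F = -[v₀(1-exp(-kobst))/kobs-Fmax] to give kinact and Ki.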

The target in assay [3] is T2, caspase-6 (Homo sapiens, UniProt P55212).
T2 sequence (P55212 24-179 limits assumed): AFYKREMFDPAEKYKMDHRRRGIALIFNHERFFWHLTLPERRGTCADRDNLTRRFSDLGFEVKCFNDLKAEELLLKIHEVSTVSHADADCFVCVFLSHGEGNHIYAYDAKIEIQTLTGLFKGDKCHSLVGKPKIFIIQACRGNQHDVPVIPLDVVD
T2 sequence (P55212 194-293 limits assumed): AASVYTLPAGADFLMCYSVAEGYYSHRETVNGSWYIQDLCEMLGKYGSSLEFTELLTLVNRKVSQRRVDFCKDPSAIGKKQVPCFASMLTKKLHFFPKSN
In words: Biochemical inhibition assay, kinact/Ki with AMAC substrate. The conditions noted are these: AMAC-substrates, N = 4. The essentials:
as §1

Assay [4] has as its system Jurkat cells. The settings on record: ref Solania et al. [2019]; cited from earlier work.
Assay [5] deals with T3, caspase-9 (Homo sapiens, UniProt P55211).
T3 sequence (P55211 1-315 limits assumed): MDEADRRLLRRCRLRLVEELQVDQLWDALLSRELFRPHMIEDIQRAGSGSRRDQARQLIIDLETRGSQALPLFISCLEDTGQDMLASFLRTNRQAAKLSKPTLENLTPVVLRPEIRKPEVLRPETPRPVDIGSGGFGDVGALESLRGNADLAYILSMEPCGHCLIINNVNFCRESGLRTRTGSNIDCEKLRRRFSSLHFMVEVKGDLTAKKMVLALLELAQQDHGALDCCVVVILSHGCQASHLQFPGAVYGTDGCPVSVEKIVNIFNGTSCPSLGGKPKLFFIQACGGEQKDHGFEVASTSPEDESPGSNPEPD
T3 sequence (P55211 331-416 limits assumed): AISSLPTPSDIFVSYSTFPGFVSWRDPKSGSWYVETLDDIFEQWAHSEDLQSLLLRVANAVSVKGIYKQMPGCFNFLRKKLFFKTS
In words: Biochemical inhibition assay, kinact/Ki with AMAC substrate. The conditions noted are these: AMAC-substrates, N = 4. The essentials: as §1

Assay [6] concerns the target T4, caspase-7 (Homo sapiens, UniProt P55210).
T4 sequence (P55210 24-198 limits assumed): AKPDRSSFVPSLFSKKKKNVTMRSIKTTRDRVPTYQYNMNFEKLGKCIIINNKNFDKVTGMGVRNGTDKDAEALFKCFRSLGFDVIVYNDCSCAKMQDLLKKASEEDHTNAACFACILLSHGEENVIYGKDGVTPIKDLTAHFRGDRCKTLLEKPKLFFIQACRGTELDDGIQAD
T4 sequence (P55210 207-303 limits assumed): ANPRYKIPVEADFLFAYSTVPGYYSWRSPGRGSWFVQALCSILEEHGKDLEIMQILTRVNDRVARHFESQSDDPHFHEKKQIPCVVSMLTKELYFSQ
Description: Biochemical inhibition assay, kinact/Ki with AMAC substrate. The conditions noted are these: AMAC-substrates, N = 4. The essentials: as §2

The target of assay [7] is T1, caspase-3. In words: Biochemical inhibition assay, kinact/Ki with Ac-DEVD-AMC substrate. The procedure, abridged: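 Ac-DEVD-AMC was 50 µM final and inhibitor 20 to 80 nM final. Reference inhibitor Ac-ATS010-KE was run alongside. kinact/Ki was derived as for the AMAC assay.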
Assay [8] addresses T5, caspase-10 (Homo sapiens, UniProt Q92851).
T5 sequence (Q92851 220-415 limits assumed): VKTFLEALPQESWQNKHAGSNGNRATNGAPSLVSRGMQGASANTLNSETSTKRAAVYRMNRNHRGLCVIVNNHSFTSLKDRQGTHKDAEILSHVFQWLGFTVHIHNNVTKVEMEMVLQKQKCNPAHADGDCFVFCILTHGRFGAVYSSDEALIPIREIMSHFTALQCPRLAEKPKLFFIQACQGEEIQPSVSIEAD
T5 sequence (Q92851 416-521 limits assumed): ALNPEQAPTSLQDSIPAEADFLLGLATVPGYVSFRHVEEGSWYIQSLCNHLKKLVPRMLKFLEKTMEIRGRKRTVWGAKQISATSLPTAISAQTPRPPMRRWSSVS
In words: Biochemical inhibition assay, kinact/Ki with AMAC substrate. The conditions noted are these: AMAC-substrates, N = 4. The procedure, abridged: as §1

The target in assay [9] is T1, caspase-3. The settings on record: cited from earlier work.
For assay [10], the system named is HeLa cells. Description: Caspase activity assay with fluorogenic substrate Ac-DEVD-AMC in cell lysates. In kind it is cell-based, human. The conditions noted are these: HeLa cells treated with STS. The essentials: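 HeLa cells were seeded at 0.3×10^6 per well in supplemented DMEM at 37 °C, 5% CO₂. […] Cells were lysed in hypotonic PIPES/NP-40 buffer pH 7.4 on ice. Lysate (20 μg protein) was incubated with 50 μM Ac-DEVD-AMC in 100 μL caspase buffer for 1 h at 37 °C. AMC fluorescence (ex 360/em 460) was converted to pmol by free-AMC standard curve; mean of three.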

The test system of assay [11] is HT29 tumours. In words: Caspase activity in tumour homogenates with fluorogenic substrate. Format: in vivo, CD1^−/− nude mice. The conditions noted are these: 24 h after treatment. The essentials:
(§3)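 Female CD1 nude mice bore subcutaneous hind-leg xenografts: COLO205 at 2×10⁶ cells, HT29 at 10×10⁶. At about 200 mm³, mice received conatumumab or IgG1 isotype, 1.5 mg/kg i.p. Tumours were taken 24 h later and homogenised. Homogenate (20 μg protein) was incubated with 50 μM Ac-DEVD-AMC in caspase buffer, 1 h, 37 °C. AMC (ex 360/em 460) was quantified in pmol against a free-AMC standard; N = 3.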

Assay [12] has as its system COLO205 tumours. The assay is described as above. In kind it is in vivo, CD1^−/− nude mice. The conditions noted are these: 24 h after treatment. The essentials:
as §3

As for “Ac-3Pal-Asp-Phe(F5)-Phe-Asp-KE [Ac-ATS010-KE, reference compound]”, in assay [1], the “kinact/Ki C8” value is 25000 M⁻¹ s⁻¹. Moreover, in [2], the “kinact/Ki C3” value turned out to be 1.7e+06 M⁻¹ s⁻¹. The “kinact/Ki C6” value in assay [3] came to 300 M⁻¹ s⁻¹. The “protection from MegaFasL-induced apoptosis” value in assay [4] is “able to protect Jurkat cells from MegaFasL-induced apoptosis”. In assay [5], the “kinact/Ki C9” value amounted to 14000 M⁻¹ s⁻¹. Moreover, in assay [6], the “kinact/Ki C7” value is 190000 M⁻¹ s⁻¹. Further, the “kinact/Ki caspase-3” value in assay [7] is on record as 46.48 ± 9.96 × 10^4.s^−1.M^−1. Also, the “kinact/Ki C10” value in assay [8] amounted to 1000 M⁻¹ s⁻¹. Moreover, the “increase of kinact/Ki for caspase-3 over the DW3 sequence” value in assay [9] (ref Solania et al. [2019]) is given as 154 fold.
`CN[C@@H]1C[C@H]2O[C@@](C)([C@@H]1OC)n1c3ccccc3c3c4c(c5c6ccccc6n2c5c31)C(=O)NC4` [STS, staurosporine]: the “AMC liberation (caspase activity)” value in assay [10] worked out at 1598 ± 444 pmol AMC.
As for “conatumumab: apoptosis-inducing therapy (Amgen) given to tumour-bearing mice, compared with IgG1 isotype control”, the “caspase activity, liberated AMC” value in assay [11] is recorded as 679 ± 63 pmol liberated AMC; in assay [12], 15,119 ± 761 pmol liberated AMC.
With “Ac-3Pal-Asp-βhLeu-Phe-Asp-KE [Ac-DW3-KE]”, in assay [9] (ref Solania et al. [2019]), the “efficiency in inactivation of caspase-3, less than Ac-DEVD-KE” value is listed as 500 times. Also, in assay [9] (ref Vickers et al. [2013]), the “selectivity for caspase-3 against caspase-7” value was 120 fold and the “selectivity for caspase-3 against caspase-8” value is reported as 58 fold.
